In brackets after ≈: the same amount, converted by molar mass.
Columns and labels:
[1] = system: Canis familiaris; test: Effect on respiratory function in spontaneously breathing mongrel dog assessed as change in intrapleural pressure at 5 mg/kg after intravenous infusion for 6 mins (RVb= -21.2+/-26.5 %); assay type: functional, Canis lupus familiaris
[2] = system: Canis familiaris; test: Effect on respiratory function in spontaneously breathing mongrel dog assessed as change in mean arterial pressure at 5 mg/kg after intravenous infusion for 6 mins (RVb= 1.5+/-0.9 %); assay type: functional, Canis lupus familiaris, Artery
[3] = system: Rattus norvegicus; test: Toxicity in rat assessed as total distance traveled at 1 mg/kg, po after 1 hr by spontaneous locomotor test; assay type: organism-based; design: dose 1 mg/kg, route oral; details: in vivo
In short: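 Spontaneous locomotor activity in rats dosed po in 0.25% Methocel 1 h pretest; doses up to 100 mg/kg. Compared with the vehicle (zero dose) group, mean ± SEM, N = rats.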

[4] = system: Canis familiaris; test: Effect on respiratory function in spontaneously breathing mongrel dog assessed as change in respiration rate at 5 mg/kg after intravenous infusion for 15 mins (RVb= -6.4+/-4.0 %); assay type: functional, Canis lupus familiaris
[5] = system: Rattus norvegicus; test: Ex vivo receptor occupancy of CRF receptor in rat brain at 10 mg/kg, po by [125I]sauvagine binding and autoradiography relative to control; assay type: functional
In short: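 Rats were given 0.3, 1, 3, 10 or 30 mg/kg po in 0.25% Methocel 60 min before sacrifice. Brains were removed, sectioned and frozen at −80 °C. Ex vivo CRF receptor binding gave occupancy relative to vehicle-treated rats, reported as mean ± SEM.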

[6] = Aqueous solubility at pH 7.4; assay type: physicochemical; details: aqueous medium
In short: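 Solubility measured in water at pH 7.4.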

[7] = system: Canis familiaris; test: Effect on respiratory function in spontaneously breathing mongrel dog assessed as change in respiration rate at 5 mg/kg after intravenous infusion for 6 mins (RVb= -8.3+/-8.3 %); assay type: functional, Canis lupus familiaris
[8] = system: Canis familiaris; test: Effect on respiratory function in spontaneously breathing mongrel dog assessed as change in respiration rate at 5 mg/kg after intravenous infusion for 60 mins (RVb= -19.5+/-16.3 %); assay type: functional, Canis lupus familiaris
[9] = Plasma concentration in spontaneously breathing dog at 5 mg/kg, iv after 30 mins; assay type: ADME, organism-based, Canis lupus familiaris; design: dose 5 mg/kg, route intravenous
In short: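 Spontaneously breathing, barbiturate-anesthetized mongrel dogs (n = 4) infused iv at 5.0 mg/kg over 6 min. Total pooled plasma concentrations taken at 6, 15, 30 and 60 min.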

[10] = AUC (0 to infinity) in chimpanzee at 0.5 mg/kg, iv; assay type: ADME, organism-based, Pan troglodytes; design: time infinity, dose 0.5 mg/kg, route intravenous; details: plasma
In short: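 Chimpanzee PK. Oral: 1 mg/kg in two alert animals, given as a 1 mg/mL suspension in 50–50 (v/v) 0.5% methylcellulose/Tang orange juice with 1% Tween-80. IV: 0.5 mg/kg in one animal in 10% DMAC, 70% propylene glycol and deionized water, infused over 10 min (0.2 mL/kg). EDTA blood was taken predose and at 2–96 h; iv sampling added 6, 15 and 30 min.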

[11] = Oral bioavailability in chimpanzee at 1 mg/kg; assay type: ADME, organism-based, Pan troglodytes; details: in vivo
In short: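 Two alert chimpanzees were given 1 mg/kg po as a 1 mg/mL suspension in 50:50 (v/v) 0.5% methylcellulose and Tang orange juice containing 1% Tween-80. EDTA blood was taken predose and at 2–96 h. Bioavailability was calculated against a 0.5 mg/kg iv dose given to one animal.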

[12] = system: Rattus norvegicus; test: Anxiolytic activity in rat assessed as decrease in latency to exit dark chamber at 10 mg/kg, po by defensive withdrawal test relative to untreated control; assay type: functional; design: scale not given: the % may be the effect or the level left
In short: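 Rat defensive withdrawal: latency to leave the dark chamber and explore the open field, maximum 900 s. Dosed orally in 0.25% Methocel 60 min before testing; n = 8 per dose, mean ± SEM. Analysed by Kruskal–Wallis followed by Mann–Whitney U against vehicle.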

[13] = system: Rattus norvegicus; test: Toxicity in rat assessed as total distance traveled at 3 mg/kg, po after 1 hr by spontaneous locomotor test; assay type: organism-based; design: dose 3 mg/kg, route oral; details: in vivo
In short: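 Rat spontaneous locomotor activity test with oral dosing in 0.25% Methocel 1 h before testing, at doses up to 100 mg/kg. Values are mean ± SEM, with N rats per group, compared with the vehicle (zero-dose) group.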

[14] = system: Canis familiaris; test: Effect on respiratory function in spontaneously breathing mongrel dog assessed as change in minute volume at 5 mg/kg after intravenous infusion for 30 mins (RVb= 1.0+/-9.7 %); assay type: functional, Canis lupus familiaris
[15] = system: Rattus norvegicus; test: Effect on acute renal function in rat assessed as change in urine volume per 100 gm body weight at 30 mg/kg, po (RVb= 1.7+/-0.2 ml/100g); assay type: functional
[16] = Solubility in ethanol; assay type: physicochemical
[17] = system: Rattus norvegicus; test: Toxicity in rat assessed as time spent on rotarod at 30 mg/kg, po after 1 hr by rotarod test; assay type: organism-based; design: dose 30 mg/kg, route oral; details: in vivo
In short: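 Rats, n = 8 per dose, dosed po in 0.25% Methocel 1 h before testing, at 0, 1.0, 3.0, 10, 30 and 100 mg/kg. Read-out is time on rotorod (s), mean ± SEM, compared with the vehicle (zero-dose) group.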

[18] = biological target: T1, Corticotropin-releasing factor receptor 1 (Rattus norvegicus, UniProt P35353); test: Antagonist activity at CRF1 receptor in rat pituitary cells assessed as inhibition of CRF-mediated ACTH production; assay type: functional, cell-based, Pituitary gland cell
T1 sequence (P35353 whole entry): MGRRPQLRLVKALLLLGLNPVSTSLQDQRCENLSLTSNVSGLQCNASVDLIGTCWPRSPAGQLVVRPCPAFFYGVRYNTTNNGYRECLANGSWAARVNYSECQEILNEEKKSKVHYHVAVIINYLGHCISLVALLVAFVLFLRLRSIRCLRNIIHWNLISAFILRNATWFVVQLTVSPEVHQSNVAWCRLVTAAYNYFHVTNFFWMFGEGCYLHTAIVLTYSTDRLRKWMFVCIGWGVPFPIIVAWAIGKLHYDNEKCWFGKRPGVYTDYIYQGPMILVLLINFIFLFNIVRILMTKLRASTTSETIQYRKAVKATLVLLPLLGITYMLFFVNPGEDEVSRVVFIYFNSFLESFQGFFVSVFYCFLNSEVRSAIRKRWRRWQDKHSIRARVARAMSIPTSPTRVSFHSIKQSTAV

[19] = system: Canis familiaris; test: Effect on respiratory function in spontaneously breathing mongrel dog assessed as change in intrapleural pressure at 5 mg/kg after intravenous infusion for 30 mins (RVb= -90.8+/-103 %); assay type: functional, Canis lupus familiaris
[20] = Solubility in 0.01 N HCl at pH 2.5; assay type: physicochemical
[21] = biological target: T2, Corticotropin-releasing factor-binding protein (Homo sapiens, UniProt P24387); test: Binding affinity to human recombinant CRF binding protein
T2 sequence (P24387 whole entry): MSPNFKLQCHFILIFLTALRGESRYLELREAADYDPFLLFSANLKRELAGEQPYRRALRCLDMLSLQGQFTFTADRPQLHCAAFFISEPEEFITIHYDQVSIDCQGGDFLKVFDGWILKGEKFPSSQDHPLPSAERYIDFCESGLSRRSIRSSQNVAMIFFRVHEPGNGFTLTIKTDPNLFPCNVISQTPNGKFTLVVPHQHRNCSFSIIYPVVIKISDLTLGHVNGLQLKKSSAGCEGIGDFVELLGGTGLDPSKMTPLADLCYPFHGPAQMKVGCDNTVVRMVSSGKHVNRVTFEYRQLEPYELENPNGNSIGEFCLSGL

[22] = system: Rattus norvegicus; test: Effect on acute renal function in rat assessed as change in urine protein level per 100 gm body weight at 30 mg/kg, po (RVb= 12.0+/-2.4 mg/dl); assay type: functional

- solubility [6]: 0.016 mg/mL (≈ 0.047 mM)
- concentration at 0.5 h [9]: 412 nM
- AUC(0-inf) [10]: 11.9 µM·h
- bioavailability [11]: 49%
- solubility [16]: 300 mg/mL (≈ 881 mM)
- IC50 [18]: 129 nM
- solubility [20]: 16.3 mg/mL (≈ 47.9 mM)
- IC50 [21]: > 1000 nM
SMILES: CC[C@@H](C)Nc1nc(C)nc2c(-c3ccc(OC)nc3C)c(C)nn12 [PEXACERFONT]
- Activity [1]: 3.3%
- Activity [2]: 3.8%
- Activity [3]: 4106 cm
- Activity [4]: -3.1%
- Activity [5]: 69%
- Activity [7]: 37.5%
- Activity [8]: -14.6%
- Activity [12]: 65%
- Activity [13]: 5639 cm
- Activity [14]: -30.8%
- Activity [15]: 3 mL/100 g
- Time [17]: 157 s
- Activity [19]: 8.6%
- Activity [22]: 6.6 mg/dL

Source: ChEMBL document CHEMBL1138476 (J Med Chem, 2009)
